Experimental data published in ChEMBL document CHEMBL2311328, “Molecular docking and synthesis of novel quinazoline analogues as inhibitors of transcription factors NF-κB activation and their anti-cancer activities” (2013).
The source made the active and inactive calls. The calls are words filed in the database; no cut-off is given here.

Key:
HepG2 [1] = assay: Inhibition of TNFalpha-induced NFkappaB (unknown origin)-dependent transcriptional activity expressed in human HepG2 cells at 1 uM incubated for 1 hr prior to TNFalpha induction measured after 6 hrs by dual-luciferase reporter gene assay; format: cell-based
Summary of the method: (§1)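 HepG2 cells in DMEM with 10% FBS were lipofectamine-transfected with 10 ng/well pGL4.32 NF-κB-Luc plus Renilla control. Compound in DMSO was given in fresh medium for 1 h at 37 °C, then TNFα (final 20 ng/ml) for 6 h. Cells were lysed in passive lysis buffer. Firefly light units were normalized to Renilla; one-way ANOVA.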

HepG2 [2] = assay: Cytotoxicity against human HepG2 cells assessed as cellular growth at 50 uM incubated for 1 hr prior to TNF alpha stimulation measured after 48 hrs by SRB assay; format: functional
Summary of the method: (§2)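 HepG2 cells in DMEM with 10% FBS and penicillin/streptomycin were allowed to adhere 24 h, and a T0 plate was fixed. Compound was given for 1 h at 37 °C, with or without 20 ng/ml TNFα, then 48 h more. Cells were stained with 0.4% SRB for 30 min at RT, washed in 1% acetic acid, and solubilized in 10 mM Tris. OD read at 515 nm; one-way ANOVA.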

HepG2 [3] = assay: Cytotoxicity against human HepG2 cells assessed as cellular growth at 50 uM after 48 hrs by SRB assay in absence of TNFalpha; format: functional; summary of the method: as §2
HepG2 [4] = assay: Inhibition of TNFalpha-induced NFkappaB (unknown origin)-dependent transcriptional activity expressed in human HepG2 cells at 0.1 to 10 uM incubated for 1 hr prior to TNFalpha induction measured after 6 hrs by dual-luciferase reporter gene assay; format: cell-based; summary of the method: as §1

Row | Structure (SMILES) | inhibition (HepG2 [1]) | Activity (HepG2 [2]) | Activity (HepG2 [3]) | inhibition (HepG2 [4])
1 | Oc1ccc(Br)cc1CN1CCN(c2nc(-c3ccccc3)nc3ccccc23)CC1 | Active | 13% | 15.5% | 
2 | Oc1ccc(CN2CCN(c3ncnc4ccccc34)CC2)cc1 | Active | -13.3% | -5.3% | 
3 | Oc1ccccc1CN1CCN(c2ncnc3ccccc23)CC1 | Active | -26% | -21.7% | 
4 | Oc1ccc(Br)cc1CN1CCN(c2ncnc3ccccc23)CC1 | Active | -29.9% | -22% | 
5 | Oc1ccc(CN2CCN(c3nc(-c4ccccc4)nc4ccccc34)CC2)cc1 | Active | -49.1% | -37.6% | 
6 | Nc1ccc2ncnc(NCCc3ccc(Oc4ccccc4)cc3)c2c1 |  |  |  | Active
